≈ marks a conversion by molar mass, not a printed value. One block for each compound: values may come before it.
What was measured:
[1] = Metabolic stability in rat liver microsomes after 30 mins; assay type: ADME, Microsome; conditions: read-out: Stability
Method in brief: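 Compounds incubated in triplicate with pooled rat liver microsomes plus NADPH at 37 °C for 30 min. Reported as percent remaining.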

[2] = Metabolic stability in rat plasma after 30 mins; assay type: ADME, cell-free; conditions: read-out: Stability
Method in brief: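 Compounds incubated in fresh rat plasma at 37 °C for 30 min. Reported as percent remaining.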

[3] = Permeability by PAMPA assay; assay type: ADME
[4] = Solubility at pH 7.4 by direct UV method; assay type: physicochemical; conditions: buffer
Method in brief: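 Direct UV kinetic solubility in aqueous buffer at pH 7.4, in duplicate. Samples held at room temperature for at least 18 h, then filtered to remove precipitate. UV absorbance (250-498 nm) compared with spectra of precipitation-free reference solutions.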

[5] = target: T1, Alkaline phosphatase, tissue-nonspecific isozyme (Homo sapiens, UniProt P05186); experiment: Inhibition of TNAP transfected in african green monkey COS1 cells by luminescent assay
T1 sequence (P05186 whole entry): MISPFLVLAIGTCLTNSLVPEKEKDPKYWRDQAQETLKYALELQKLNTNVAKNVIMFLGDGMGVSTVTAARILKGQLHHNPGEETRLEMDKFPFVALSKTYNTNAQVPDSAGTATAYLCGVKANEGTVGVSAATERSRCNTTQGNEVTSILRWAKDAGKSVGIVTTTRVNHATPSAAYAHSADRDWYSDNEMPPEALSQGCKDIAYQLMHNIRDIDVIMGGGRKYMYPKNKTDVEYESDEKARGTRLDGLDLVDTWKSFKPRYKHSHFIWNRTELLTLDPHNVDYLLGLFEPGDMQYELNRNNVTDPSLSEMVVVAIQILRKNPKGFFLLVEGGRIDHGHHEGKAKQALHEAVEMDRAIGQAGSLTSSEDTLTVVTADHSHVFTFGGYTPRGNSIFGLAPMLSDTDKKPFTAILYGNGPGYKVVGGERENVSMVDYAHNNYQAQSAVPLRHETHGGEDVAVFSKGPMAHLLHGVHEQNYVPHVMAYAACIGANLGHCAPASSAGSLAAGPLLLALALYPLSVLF

[6] = target: Intestinal-type alkaline phosphatase (Homo sapiens, UniProt P09923); experiment: Inhibition of IAP by luminescent assay
[7] = target: T2, Ectonucleotide pyrophosphatase/phosphodiesterase family member 1 (Homo sapiens) (UniProt P22413); experiment: Inhibition of NPP1; conditions: concentration not given here
T2 sequence (whole entry): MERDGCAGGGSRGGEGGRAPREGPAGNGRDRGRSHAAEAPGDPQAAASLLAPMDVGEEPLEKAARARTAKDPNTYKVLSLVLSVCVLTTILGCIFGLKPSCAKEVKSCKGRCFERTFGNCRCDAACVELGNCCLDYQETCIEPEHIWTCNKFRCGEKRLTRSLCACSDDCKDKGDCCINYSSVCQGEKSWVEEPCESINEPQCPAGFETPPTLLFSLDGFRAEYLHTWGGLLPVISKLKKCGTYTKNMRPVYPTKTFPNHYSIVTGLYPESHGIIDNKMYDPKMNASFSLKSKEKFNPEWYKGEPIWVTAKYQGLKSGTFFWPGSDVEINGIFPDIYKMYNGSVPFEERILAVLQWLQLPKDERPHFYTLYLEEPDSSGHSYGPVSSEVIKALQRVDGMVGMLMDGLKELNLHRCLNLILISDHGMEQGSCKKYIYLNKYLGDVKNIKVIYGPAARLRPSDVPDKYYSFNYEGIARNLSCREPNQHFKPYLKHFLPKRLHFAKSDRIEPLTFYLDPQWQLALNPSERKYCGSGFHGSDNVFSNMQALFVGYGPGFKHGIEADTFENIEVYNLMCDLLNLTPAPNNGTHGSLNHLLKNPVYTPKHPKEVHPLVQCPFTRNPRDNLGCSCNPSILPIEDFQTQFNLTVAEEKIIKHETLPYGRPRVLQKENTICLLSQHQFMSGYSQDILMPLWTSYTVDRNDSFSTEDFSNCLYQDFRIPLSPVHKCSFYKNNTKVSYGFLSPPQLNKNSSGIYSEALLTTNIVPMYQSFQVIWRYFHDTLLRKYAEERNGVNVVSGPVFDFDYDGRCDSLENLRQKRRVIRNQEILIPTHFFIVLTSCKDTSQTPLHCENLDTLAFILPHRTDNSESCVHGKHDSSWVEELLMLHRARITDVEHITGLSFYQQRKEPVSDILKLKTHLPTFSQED
Method in brief: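 NPP1 activity with 5 mM pNP-TMP in 50 mM Tris pH 7.4 or 100 mM Tris pH 8.9 with 2 mM MgCl2 at 37 °C. Reaction started with enzyme and stopped with 1 M NaOH at set times. p-Nitrophenolate read at 410 nm, in triplicate, with no-enzyme controls. Inhibitor tested at 10 μM final.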

[8] = target: T3, Phosphoethanolamine/phosphocholine phosphatase (Homo sapiens) (UniProt Q8TCT1); experiment: Inhibition of PHOSPHO1 assessed as inorganic phosphate release; conditions: concentration not given here
T3 sequence (whole entry): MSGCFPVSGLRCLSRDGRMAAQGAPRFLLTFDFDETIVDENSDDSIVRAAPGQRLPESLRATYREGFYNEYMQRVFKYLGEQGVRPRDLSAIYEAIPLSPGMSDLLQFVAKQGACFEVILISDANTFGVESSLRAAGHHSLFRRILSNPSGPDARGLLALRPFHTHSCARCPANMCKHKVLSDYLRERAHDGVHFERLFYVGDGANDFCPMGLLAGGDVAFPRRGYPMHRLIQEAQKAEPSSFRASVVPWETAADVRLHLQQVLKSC

[9] = Cmax in rat at 4.13 mg/kg, sc; assay type: ADME, organism-based; set-up: dose 4.13 mg/kg, route subcutaneous; conditions: in vivo
Method in brief: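 Rats dosed subcutaneously with 400 microliters of a […] solution (4.13 mg/kg) in 50% DMSO in normal saline. Blood drawn and frozen immediately, plasma kept at -20 °C. Compound quantified by LC-MS/MS (electrospray, C18 reverse-phase, water-acetonitrile gradient) against a 7-point calibration curve built from peak areas of serial dilutions.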

Sequence of Intestinal-type alkaline phosphatase (P09923 whole entry): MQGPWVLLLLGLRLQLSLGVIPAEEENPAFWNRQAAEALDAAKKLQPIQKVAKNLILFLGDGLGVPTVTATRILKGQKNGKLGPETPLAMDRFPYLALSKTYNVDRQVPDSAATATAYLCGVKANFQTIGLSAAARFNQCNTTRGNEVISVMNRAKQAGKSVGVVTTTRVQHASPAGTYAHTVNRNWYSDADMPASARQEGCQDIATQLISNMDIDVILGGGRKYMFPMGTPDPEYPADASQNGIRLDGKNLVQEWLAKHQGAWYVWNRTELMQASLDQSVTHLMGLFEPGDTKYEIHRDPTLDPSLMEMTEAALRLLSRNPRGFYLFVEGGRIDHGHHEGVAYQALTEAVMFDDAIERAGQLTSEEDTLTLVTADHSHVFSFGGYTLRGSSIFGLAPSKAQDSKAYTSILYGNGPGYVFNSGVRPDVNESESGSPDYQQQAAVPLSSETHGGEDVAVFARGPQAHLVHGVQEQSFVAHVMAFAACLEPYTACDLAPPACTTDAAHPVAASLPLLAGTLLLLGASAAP

SMILES: COc1cc([N+](=O)[O-])ccc1S(=O)(=O)Nc1cnc2ccccc2c1
remaining at 0.5 h [1]: 56% | remaining at 0.5 h [2]: 96% | permeability [3]: 11% | solubility kinetic [4]: 0.178 mg/mL (≈ 495 µM) | IC50 [5]: 0.74 µM

SMILES: COc1cc(C)c(Cl)cc1S(=O)(=O)Nc1cccnc1
IC50 [5]: 0.51 µM

SMILES: COc1ccc(OC)c(S(=O)(=O)Nc2cccnc2)c1
IC50 [5]: 1.06 µM

SMILES: COc1cc(C)c(C)cc1S(=O)(=O)Nc1cccnc1
IC50 [5]: 1.68 µM

SMILES: COc1cc([N+](=O)[O-])ccc1S(=O)(=O)Nc1cccnc1
remaining at 0.5 h [1]: 68% | remaining at 0.5 h [2]: 99% | permeability [3]: 51% | solubility kinetic [4]: 0.0011 mg/mL (≈ 3.56 µM) | IC50 [5]: 3.16 µM

SMILES: COc1cc(S(=O)(=O)Nc2cccnc2)c(OC)cc1Cl
IC50 [5]: 1.13 µM

SMILES: COc1ccc(OC)c(S(=O)(=O)Nc2cnc3ccccc3c2)c1
remaining at 0.5 h [1]: 78% | remaining at 0.5 h [2]: 97% | permeability [3]: 58% | solubility kinetic [4]: 0.138 mg/mL (≈ 401 µM) | IC50 [6]: > 100 µM | inhibition [7]: < 9.5% | inhibition [8]: < 7.4% | Cmax [9]: 1.5 µg/mL

SMILES: COc1ccc(C)cc1S(=O)(=O)Nc1cnc2ccccc2c1
remaining at 0.5 h [1]: 48% | remaining at 0.5 h [2]: 91% | permeability [3]: 7% | solubility kinetic [4]: 0.0716 mg/mL (≈ 218 µM) | IC50 [5]: 0.65 µM

SMILES: CCOc1ccc(C)cc1S(=O)(=O)Nc1cccnc1
IC50 [5]: 1.13 µM

SMILES: COc1ccc(OC)c(NS(=O)(=O)c2cnc3ccccc3c2)c1
IC50 [5]: > 10 µM

SMILES: COc1ccc(Br)cc1S(=O)(=O)Nc1cnc2ccccc2c1
remaining at 0.5 h [1]: 49% | remaining at 0.5 h [2]: 66% | permeability [3]: 54% | solubility kinetic [4]: 0.0379 mg/mL (≈ 96.4 µM)

SMILES: COc1cccc(S(=O)(=O)Nc2cnc3ccccc3c2)c1
IC50 [5]: > 10 µM

SMILES: COc1cc(S(=O)(=O)Nc2cccnc2)c(OC)cc1C
IC50 [5]: 1.49 µM

Next, values leading:

IC50 [5]: 1.55 µM
SMILES: COc1cc(S(=O)(=O)Nc2cccnc2)c(OC)cc1Br

IC50 [5]: 0.54 µM
SMILES: CCOc1ccc(Cl)cc1S(=O)(=O)Nc1cccnc1

remaining at 0.5 h [1]: 39% | remaining at 0.5 h [2]: 98% | permeability [3]: 83% | solubility kinetic [4]: 0.0285 mg/mL (≈ 102 µM) | IC50 [5]: 1.85 µM
SMILES: COc1ccc(C)cc1S(=O)(=O)Nc1cccnc1

IC50 [5]: 0.69 µM
SMILES: CCOc1cc(C)c(Cl)cc1S(=O)(=O)Nc1cccnc1

IC50 [5]: > 10 µM
SMILES: COc1ccc(OC)c(S(=O)(=O)Nc2ccc3ncccc3c2)c1

IC50 [5]: > 10 µM
SMILES: COc1ccc(OC)c(S(=O)(=O)Nc2ccc3ccccc3c2)c1

IC50 [5]: 1.29 µM
SMILES: COc1ccc(F)cc1S(=O)(=O)Nc1cccnc1

IC50 [5]: > 10 µM
SMILES: COc1ccc(OC)c(CNc2cnc3ccccc3c2)c1

— ChEMBL document CHEMBL1154612, “Discovery and validation of a series of aryl sulfonamides as selective inhibitors of tissue-nonspecific alkaline phosphatase (TNAP)” (J Med Chem, 2009)
